According to ChEMBL document CHEMBL1147580, “Antihyperglycemic activity of 2-methyl-3,4,5-triaryl-1H-pyrroles in SLM and STZ models” (2004):
Calls of active or inactive are those of the source. No cut-off for these calls is given here.

What was measured:
Rattus norvegicus [1] = test: In vivo anti-hyperglycaemic activity of compound in rat sucrose(100 mg/kg, oral gavage) loaded model (SLM) at 100 mg/kg dose; NA = not active; type: functional, organism-based; parameters: dose 100 mg/kg
In short: (§1)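 Overnight-fasted male Sprague–Dawley rats, five per group, were bled at baseline and then given the compound at 100 mg/kg by oral gavage. Sucrose (10 gm/kg) was loaded 30 min later. Blood glucose was taken at 30, 60, 90 and 120 min after the load, and % fall was calculated by the AUC method. Values are means of three experiments.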

Rattus norvegicus [2] = test: In vivo anti-hyperglycaemic activity of compound in rat streptozotocin(60 mg/kg, ip) model (STZ) at 100 mg/kg dose
Rattus norvegicus [3] = test: In vivo anti-hyperglycaemic activity of compound in rat sucrose(100 mg/kg, oral gavage) loaded model (SLM) at 100 mg/kg dose; type: functional; in short: as §1

Structure (SMILES)	Blood sugar lowering (Rattus norvegicus [1])	Blood sugar lowering (Rattus norvegicus [2]) [%]	Blood sugar lowering (Rattus norvegicus [3]) [%]
Cc1[nH]c(-c2cccc(Cl)c2)c(-c2cccc(Cl)c2)c1-c1ccc(F)cc1	inactive		
COc1ccc(-c2c(C)[nH]c(-c3ccccc3)c2-c2ccccc2)cc1OC		28.6	27.8
Cc1[nH]c(-c2ccccc2)c(-c2ccccc2)c1-c1cccc(C(F)(F)F)c1		25.1	40.8
Cc1[nH]c(-c2ccccc2)c(-c2ccccc2)c1-c1ccccc1F	inactive		
COc1ccc(-c2[nH]c(C)c(-c3ccc(F)cc3)c2-c2ccc(OC)cc2)cc1			14.7
Cc1[nH]c(-c2ccc(Cl)cc2)c(-c2ccc(Cl)cc2)c1-c1ccc(F)cc1	inactive		
COc1ccc(-c2c(C)[nH]c(-c3ccccc3)c2-c2ccccc2)c(OC)c1			20.3
Cc1[nH]c(-c2ccccc2)c(-c2ccccc2)c1-c1ccc(F)cc1		34.7	49.7
Cc1[nH]c(-c2ccc(Cl)cc2)c(-c2ccc(Cl)cc2)c1-c1ccccc1F	inactive		
c1ccc(-c2nc(-c3ccccc3)c(-c3ccccc3)nc2-c2ccccc2)cc1			21.9
